Values after ≈ are worked out from the molar mass of the structure shown.
Assays:
[1] = system: Human immunodeficiency virus 1; test: Antiviral activity against HIV1 NL4.3 harboring integrase N124/T125 mutant; format: functional, organism-based; details: Human immunodeficiency virus 1, NL4.3
Procedure, shortened: (§1)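 Cell-based antiviral assay giving EC50 (nM) against wild-type NL4.3 (IN T124/T125) or recombinant NL4.3 engineered to carry the naturally polymorphic integrase residues at positions 124 and 125.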

[2] = system: Human immunodeficiency virus 1; test: Antiviral activity against HIV1 NL4.3 harboring integrase T124/T125 mutant; format: functional, organism-based; details: Human immunodeficiency virus 1, NL4.3; procedure, shortened: as §1
[3] = biological target: T1, Human immunodeficiency virus type 1 integrase (Human immunodeficiency virus 1, UniProt Q7ZJM1); test: Apparent binding affinity to Trx-His-tagged HIV integrase; details: read-out: Kd(app)
Procedure, shortened: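 Apparent dissociation constant from the same displacement assay, run instead with a thioredoxin-tagged His6 integrase construct.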

[4] = Half life in human liver microsomes; format: ADME
[5] = Half life in rat liver microsomes; format: ADME
[6] = system: Human immunodeficiency virus 1; test: Antiviral activity against HIV1 NL4.3 harboring integrase N124/T125 mutant relative to control in presence of 50% human serum; format: functional
Procedure, shortened: (§2)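 Serum shift for the same NL4.3 IN-variant viruses, from EC50 values measured with and without 50% human serum.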

Cytochrome P450 2D6 = Cytochrome P450 2D6 (Homo sapiens, UniProt P10635); test: Inhibition of CYP2D6 (unknown origin); format: ADME
[7] = Apparent permeability in human Caco2 cells; format: ADME, cell-based; details: Caco-2
[8] = Half life in rat; format: ADME, organism-based; details: in vivo
[9] = system: Human immunodeficiency virus 1; test: Antiviral activity against HIV1 NL4.3 harboring integrase A124/A125 mutant relative to control in presence of 50% human serum; format: functional; procedure, shortened: as §2
[10] = system: Human immunodeficiency virus 1; test: Antiviral activity against HIV1 NL4.3 harboring integrase T124/T125 mutant relative to control in presence of 50% human serum; format: functional; procedure, shortened: as §2
[11] = system: Human immunodeficiency virus 1; test: Antiviral activity against HIV-1 NL4.3-HxB2 virus harboring integrase T124/T125 mutant relative to control in presence of 50% human serum; format: functional
[12] = system: Human immunodeficiency virus 1; test: Antiviral activity against HIV1 NL4.3 harboring integrase N124/A125 mutant relative to control in presence of 50% human serum; format: functional; procedure, shortened: as §2
[13] = Drug excretion in bile duct cannulated rat bile after 3 hrs; format: ADME; details: read-out: Drug excretion
Procedure, shortened: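 Rats with cannulated bile ducts were dosed, and the fraction of compound excreted into bile was measured at the 3 h time point.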

Rattus norvegicus = organism: Rattus norvegicus; test: Clearance in rat; format: ADME, organism-based; details: in vivo
[14] = Lipophilicity, log D of the compound at pH 7.4; format: physicochemical; details: buffer
Cytochrome P450 3A4 = Cytochrome P450 3A4 (Homo sapiens, UniProt P08684); test: Inhibition of CYP3A4 (unknown origin); format: ADME
[15] = Half life in bile duct cannulated rat; format: ADME, organism-based; details: in vivo
[16] = system: Human immunodeficiency virus 1; test: Antiviral activity against HIV1 NL4.3 harboring integrase A124/T125 mutant relative to control in presence of 50% human serum; format: functional; procedure, shortened: as §2
[17] = system: Human immunodeficiency virus 1; test: Antiviral activity against HIV-1 NL4.3-HxB2 virus harboring integrase T124/T125 mutant; format: functional, organism-based; details: Human immunodeficiency virus 1, NL4.3-HxB2; pooled result: one value given for 4 cell lines, strains, targets or settings
[18] = Solubility of the compound at pH 6.8; format: physicochemical; details: buffer
[19] = system: Human immunodeficiency virus 1; test: Antiviral activity against HIV1 NL4.3 harboring integrase T124/A125 mutant; format: functional, organism-based; details: Human immunodeficiency virus 1, NL4.3; procedure, shortened: as §1
[20] = biological target: T1, Human immunodeficiency virus type 1 integrase; test: Apparent binding affinity to His-tagged HIV integrase; details: read-out: Kd(app)
[21] = biological target: Human immunodeficiency virus type 1 integrase (Human immunodeficiency virus 1) (UniProt Q7ZJM1); test: Ratio of app-Kd for Trx-His-tagged HIV integrase to His-tagged HIV integrase
Chain of Human immunodeficiency virus type 1 integrase (Human immunodeficiency virus 1) (Q7ZJM1 as listed by the source): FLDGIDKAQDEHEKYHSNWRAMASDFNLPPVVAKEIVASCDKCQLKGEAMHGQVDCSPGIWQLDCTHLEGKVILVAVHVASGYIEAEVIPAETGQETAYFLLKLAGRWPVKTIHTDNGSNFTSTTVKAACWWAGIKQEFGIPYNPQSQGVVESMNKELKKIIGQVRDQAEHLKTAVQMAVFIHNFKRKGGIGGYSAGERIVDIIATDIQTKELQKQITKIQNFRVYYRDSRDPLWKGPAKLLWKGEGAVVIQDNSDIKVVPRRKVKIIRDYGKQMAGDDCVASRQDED

T1 sequence (Q7ZJM1 whole entry): as the sequence (Q7ZJM1 as listed by the source) above
Chain of Cytochrome P450 2D6 (P10635 whole entry): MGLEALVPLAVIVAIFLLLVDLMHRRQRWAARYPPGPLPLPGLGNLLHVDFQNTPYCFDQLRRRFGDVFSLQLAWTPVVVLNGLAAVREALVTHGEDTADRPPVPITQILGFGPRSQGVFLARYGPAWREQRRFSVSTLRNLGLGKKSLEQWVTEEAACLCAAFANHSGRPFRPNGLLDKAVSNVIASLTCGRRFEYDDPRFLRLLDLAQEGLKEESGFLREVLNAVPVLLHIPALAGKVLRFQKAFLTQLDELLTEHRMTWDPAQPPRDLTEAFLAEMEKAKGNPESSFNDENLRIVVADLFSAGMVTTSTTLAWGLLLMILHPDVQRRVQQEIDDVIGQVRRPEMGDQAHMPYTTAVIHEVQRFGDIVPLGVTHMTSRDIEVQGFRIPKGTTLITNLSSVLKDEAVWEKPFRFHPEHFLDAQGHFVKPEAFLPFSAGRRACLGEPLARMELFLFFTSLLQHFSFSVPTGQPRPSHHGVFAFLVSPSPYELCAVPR
Chain of Cytochrome P450 3A4 (P08684 whole entry): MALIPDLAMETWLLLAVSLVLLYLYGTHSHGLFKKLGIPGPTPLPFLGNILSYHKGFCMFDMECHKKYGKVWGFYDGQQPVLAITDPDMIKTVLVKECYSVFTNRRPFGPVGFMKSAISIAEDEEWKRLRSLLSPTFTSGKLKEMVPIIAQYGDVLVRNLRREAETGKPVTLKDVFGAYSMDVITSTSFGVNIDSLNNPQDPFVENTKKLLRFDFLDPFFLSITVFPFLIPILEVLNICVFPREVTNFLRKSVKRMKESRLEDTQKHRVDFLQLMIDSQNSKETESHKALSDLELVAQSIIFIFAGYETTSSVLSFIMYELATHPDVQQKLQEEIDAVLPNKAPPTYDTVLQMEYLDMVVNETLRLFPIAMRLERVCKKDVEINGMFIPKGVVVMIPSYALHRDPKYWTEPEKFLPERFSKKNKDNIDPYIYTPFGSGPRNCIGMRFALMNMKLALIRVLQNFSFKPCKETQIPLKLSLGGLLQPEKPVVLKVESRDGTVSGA

SMILES	EC50 [1]	EC50 [2]	Kd [3]	half-life [4]	half-life [5]	also measured
Cc1nc(-c2cccc(-c3cnn(C)c3)c2)c(C)c(-c2ccc3c(c2)CCCO3)c1[C@H](OC(C)(C)C)C(=O)O	920 nM	24 nM	59 nM			
Cc1noc(C)c1-c1ccc(-c2nc(C)c([C@H](OC(C)(C)C)C(=O)O)c(-c3ccc4c(c3)CCCO4)c2C)c(F)c1	830 nM	7.3 nM	35 nM	60 min		
Cc1noc(C)c1-c1ccc(-c2nc(C)c([C@H](OC(C)(C)C)C(=O)O)c(-c3ccc(Cl)cc3)c2C)cc1	810 nM	7.7 nM	50 nM	230 min	160 min	fold change (FC) [6]: 9.9; IC50 (Cytochrome P450 2D6): > 30 µM; Papp [7]: 17 ×10⁻⁶ cm/s; half-life [8]: 534 min; fold change (FC) [9]: 9.9; fold change (FC) [10]: 9.9; fold change (FC) [11]: 9.9; fold change (FC) [12]: 9.9; dose excreted at 3 h [13]: 22%; CL (Rattus norvegicus): 0.6%; logD [14]: 3.1; IC50 (Cytochrome P450 3A4): 17 µM; half-life [15]: 324 min; fold change (FC) [16]: 9.9; EC50 [17]: 6.5 nM; solubility [18]: 250 µg/mL (≈ 482 µM)
Cc1ccc(-c2nc(C)c([C@H](OC(C)(C)C)C(=O)O)c(-c3ccc(Cl)cc3)c2C)cc1C	2700 nM	14 nM	40 nM	77 min	51 min	
Cc1ccc(-c2nc(C)c([C@H](OC(C)(C)C)C(=O)O)c(-c3ccc4c(c3Cl)NCCO4)c2C)cc1C (single isomer, unassigned; atropisomer)	830 nM	3.3 nM	28 nM	102 min	56 min	
Cc1nc2c(ccc3ccccc32)c(-c2ccc3c(c2)CCCO3)c1[C@H](OC(C)(C)C)C(=O)O		62 nM				EC50 [19]: 63 nM; Kd [20]: 180 nM
Cc1ccc(-c2nc(C)c([C@H](OC(C)(C)C)C(=O)O)c(-c3ccc4c(c3)CCCO4)c2C)cc1	1400 nM	18 nM	31 nM	43 min		
Cc1cccc(-c2nc(C)c([C@H](OC(C)(C)C)C(=O)O)c(-c3ccc4c(c3)CCCO4)c2C)c1	1100 nM	23 nM				
Cc1nc2ccccc2c(-c2ccc3c4c(ccnc24)CCO3)c1[C@H](OC(C)(C)C)C(=O)O [BI-224436]					> 300 min	fold change (FC) [6]: 2.1; IC50 (Cytochrome P450 2D6): > 30 µM; fold change (FC) [9]: 2.1; fold change (FC) [10]: 2.1; fold change (FC) [11]: 2.1; fold change (FC) [12]: 2.1; dose excreted at 3 h [13]: 60%; CL (Rattus norvegicus): 0.7%; half-life [15]: 96 min; fold change (FC) [16]: 2.1; EC50 [17]: 11 nM; solubility [18]: > 850 µg/mL
Cc1nc(-c2cccc(-c3ccnn3C)c2)c(C)c(-c2ccc3c(c2)CCCO3)c1[C@H](OC(C)(C)C)C(=O)O	1000 nM	10 nM	52 nM			
Cc1nc2c(c(-c3ccc4c(c3)CCCO4)c1[C@H](OC(C)(C)C)C(=O)O)CCCc1ccccc1-2		560 nM				Kd [20]: 1100 nM
Cc1nc2ccccc2c(-c2ccc3c(c2)CCCO3)c1[C@H](OC(C)(C)C)C(=O)O	77 nM	51 nM				EC50 [19]: 30 nM; Kd [20]: 24 nM
Cc1ccc(-c2nc(C)c([C@H](OC(C)(C)C)C(=O)O)c(-c3ccc4c(c3)CCCO4)c2C)cc1C	1400 nM	11 nM	27 nM	34 min	110 min	
Cc1nc(-c2ccccc2)c(C)c(-c2ccc3c(c2)CCCO3)c1[C@H](OC(C)(C)C)C(=O)O	800 nM	68 nM	40 nM	32 min		Ratio [21]: 25; EC50 [19]: 78 nM; Kd [20]: 1000 nM
Cc1cc(-c2nc(C)c([C@H](OC(C)(C)C)C(=O)O)c(-c3ccc4c(c3)CCCO4)c2C)ccc1Cl	960 nM	5.8 nM	17 nM	43 min		
Cc1ccc(-c2nc(C)c([C@H](OC(C)(C)C)C(=O)O)c(-c3ccc4c(c3C)CCCO4)c2C)cc1C (single isomer, unassigned; atropisomer)	620 nM	2.7 nM	26 nM	68 min	90 min	
Cc1noc(C)c1-c1ccc(-c2nc(C)c([C@H](OC(C)(C)C)C(=O)O)c(-c3ccc4c(c3)CCCO4)c2C)cc1	390 nM	5.5 nM				
Cc1nc2c(c(-c3ccc4c(c3)CCCO4)c1[C@H](OC(C)(C)C)C(=O)O)Cc1ccccc1-2	34 nM	72 nM				EC50 [19]: 110 nM; Kd [20]: 160 nM
Cc1nc(-c2ccc(-c3ccncc3)cc2)c(C)c(-c2ccc3c(c2)CCCO3)c1[C@H](OC(C)(C)C)C(=O)O	150 nM	23 nM	24 nM			
